This passage reports inhibition and Activity results from ChEMBL document CHEMBL4261481, “Ring-opened aminothienopyridazines as novel tau aggregation inhibitors” (Medchemcomm, 2017).

Test [1] addresses Microtubule-associated protein tau (Homo sapiens) (UniProt P10636). The test is described as follows: Inhibition of heparin-induced 4R tau (unknown origin) aggregation at 100 uM after 3 days by ThT fluorescence assay relative to control. The method in brief:
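20 μM 4R tau plus 5 μM heparin (avg MW 15 000) in 100 mM sodium acetate pH 7.0, ± 100 μM compound, incubated 3 days at 37 °C with 1 mM DTT added daily. ThT 12.5 μM then added, 1 h at room temperature. Spectra read with excitation 440 nm, emission 450–750 nm; intensity at emission maximum compared with tau alone.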

For test [2] the target is unchanged. The test is described as follows: Induction of heparin-induced recombinant 4R tau (unknown origin) fibril oxidation at cysteine residues at 200 uM after 2 hrs by oregon green binding assay. In short, it runs like this:
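Recombinant 4R tau (10 μM) fibrillised with 40 μM heparin in sodium acetate buffer pH 7, ± 200 μM compound, 37 °C, 2 h. Controls reduced with 1 mM DTT or oxidised with 20% v/v DMSO. Then labeled with Oregon green-iodoacetamide 30 min at room temperature, SDS-PAGE, fluorescence imaging. Band intensity normalized to Coomassie-stained total tau; 5 independent experiments.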

Test [3] has the same target. In words: Inhibition of heparin-induced 4R tau (unknown origin) aggregation at 200 uM after 24 hrs by filter trap assay. The method in brief:
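Heparin-induced fibrillisation of 4R tau in PBS with 200 μM compound, 37 °C, 24 h. Fibrils diluted to 0.8 μM tau in 2% SDS, vacuum-filtered through membrane, washed twice with 2% SDS, probed with 4R tau-specific antibody, chemiluminescent dot detection and densitometry; 7 independent experiments.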

SMILES strings stand for the structures. Active and inactive are the calls of the source. No cut-off for these calls is given here.

Chain of Microtubule-associated protein tau (Homo sapiens) (P10636 whole entry): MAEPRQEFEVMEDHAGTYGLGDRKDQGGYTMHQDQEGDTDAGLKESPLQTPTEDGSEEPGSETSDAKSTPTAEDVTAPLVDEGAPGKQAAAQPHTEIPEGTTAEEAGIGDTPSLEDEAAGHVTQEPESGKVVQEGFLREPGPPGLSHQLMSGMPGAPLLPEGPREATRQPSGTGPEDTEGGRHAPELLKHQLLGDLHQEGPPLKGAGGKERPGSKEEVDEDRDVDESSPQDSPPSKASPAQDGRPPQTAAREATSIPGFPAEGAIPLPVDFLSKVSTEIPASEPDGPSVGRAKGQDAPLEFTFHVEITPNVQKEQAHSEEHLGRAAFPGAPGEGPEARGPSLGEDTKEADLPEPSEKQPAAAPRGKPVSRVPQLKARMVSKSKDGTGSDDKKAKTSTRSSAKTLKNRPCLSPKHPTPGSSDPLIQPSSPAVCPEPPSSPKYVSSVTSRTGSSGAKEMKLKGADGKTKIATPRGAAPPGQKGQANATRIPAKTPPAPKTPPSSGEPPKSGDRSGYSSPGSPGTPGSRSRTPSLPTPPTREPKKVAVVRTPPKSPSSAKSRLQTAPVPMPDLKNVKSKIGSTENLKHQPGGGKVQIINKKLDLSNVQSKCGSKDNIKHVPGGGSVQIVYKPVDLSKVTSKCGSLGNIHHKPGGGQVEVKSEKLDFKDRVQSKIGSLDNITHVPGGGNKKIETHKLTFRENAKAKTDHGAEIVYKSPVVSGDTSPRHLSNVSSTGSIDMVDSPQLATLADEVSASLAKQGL

For the molecule `Nc1scc2c(C(=O)NC3CC3)nn(-c3ccc(F)cc3)c(=O)c12`, in test [1], the inhibition worked out at 51%. Moreover, the result in test [2] was Active. In addition, the inhibition entry in test [3] was “Active”.

The molecule `C=CCO/N=C(\C(=O)NC1CC1)c1csc(N)c1C(=O)Nc1ccc(F)cc1` came in with an inhibition in test [1] of 33%. For the same molecule, in test [2], the result was inactive. Moreover, the inhibition result in test [3] is “Active”.

Molecule `Nc1scc(/C(=N/O)C(=O)NC2CC2)c1C(=O)NC12CC3CC(CC(C3)C1)C2` gave an inhibition in test [1] of 30%. The result in test [2] was Active. Moreover, in test [3], the inhibition entry was “Active”.

With `Nc1scc(/C(=N/O)C(=O)NC2CC2)c1C(=O)Nc1ccc(F)cc1`, in test [2], the result was Active. The inhibition entry in test [3] is “Active”.
